In the library only some 1.9% were active in any assay of this set; here they are far more common.
STEP inh = blocks human striatal-enriched tyrosine phosphatase; recombinant STEP, OMFP fluorogenic substrate, fluorescence; inhibition, % at 20 µM; 360,000 compounds, 0.25% hits; AID 588621;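 active = inhibition at 20 µM, scaled per plate between control wells, above about 37%, limit read from the data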;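 note: 0% = DMSO with enzyme and substrate and 100% = substrate only without enzyme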
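System: STEP phosphatase, cell-free reaction; Buffer or medium: Bis-Tris pH 6.0 buffer with DTT, detergent; Incubation: 20 min at room temperature, dark; Measured by: fluorescence, 480/540 nm.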
SUMO1 PPI mod = SUMO1-SIM interaction modulation; SUMO1 binding to a labelled peptide, TR-FRET, 1 h; inhibition, % at 20 µM; 360,000 compounds, 0.33% hits; AID 602429; in the data active = inhibition above about 37%
Target sequence (P63165 whole entry, looked up): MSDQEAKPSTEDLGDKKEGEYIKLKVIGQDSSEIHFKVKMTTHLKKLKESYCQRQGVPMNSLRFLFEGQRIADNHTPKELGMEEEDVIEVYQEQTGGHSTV
FAS TE block = blocks the thioesterase domain of human fatty acid synthase | recombinant FAS-TE, OMFH fluorogenic substrate, fluorescence endpoint | 360,000 compounds, 0.67% hits | AID 602261 | inhibition, % at 15 µM;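 active = compounds whose normalised, plate-corrected inhibition of enzyme fluorescence in the single-dose primary screen is 50% or more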;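 note: 0% = DMSO with enzyme and 100% = substrate without enzyme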
Scp1 inh = Scp-1 (human) phosphatase inhibition. inhibition, % at 20 µM. 340,000 compounds, 0.88% hits. Recombinant Scp1, phosphopeptide, malachite green phosphate absorbance. Q9GZU7;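 active = inhibition above about 50% at 20 µM, limit read from the data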;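 note: plate controls were DMSO wells with enzyme for no effect and wells lacking enzyme for full effect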
Target sequence (Q9GZU7 76-261 limits assumed): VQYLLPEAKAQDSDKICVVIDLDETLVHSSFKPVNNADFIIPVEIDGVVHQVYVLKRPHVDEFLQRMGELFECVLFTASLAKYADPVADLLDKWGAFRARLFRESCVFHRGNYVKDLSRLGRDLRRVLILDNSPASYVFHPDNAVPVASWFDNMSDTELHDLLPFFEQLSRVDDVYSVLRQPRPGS
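Test system: SCP-1 catalytic domain; Buffer or medium: Acidic Tris acetate buffer with magnesium and detergent; Also added: Phosphorylated 17-residue peptide substrate; Compound: single 20 µM dose, 1% DMSO; Schedule: enzyme reaction 45 min at room temperature, colour 5 min, stabilisation 30 min; Signal: Phosphate-binding colour reagent, absorbance read at 630 nm.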
LMPTP inh = LMPTP (human) inhibition. recombinant LMPTP-A, OMFP fluorogenic substrate, fluorescence intensity. inhibition, % at 20 µM. 360,000 compounds, 0.22% hits;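 active = compounds that cut the enzyme signal by at least half of the control window in the single-dose screen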;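 note: plate controls were DMSO wells with enzyme plus substrate for no effect and substrate without enzyme for full effect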
Target sequence (P24666 whole entry, looked up): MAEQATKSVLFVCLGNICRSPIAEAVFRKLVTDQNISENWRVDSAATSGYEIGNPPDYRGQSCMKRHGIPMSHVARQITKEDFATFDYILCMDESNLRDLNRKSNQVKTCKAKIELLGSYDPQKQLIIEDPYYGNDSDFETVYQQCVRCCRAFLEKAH
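Buffer or medium: Bis-Tris pH 6.0, DTT, detergent; Assay system: LMPTP-A enzyme; Quantity: 0.625 nM enzyme; Detection: endpoint fluorescence intensity; Times: 50 min dark incubation at room temperature; Controls: substrate-only low control, DMSO enzyme-plus-substrate high control; Doses: single 20 µM dose; Read-out: percent inhibition versus substrate-only and uninhibited controls; Reagent: 400 µM OMFP.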
An asterisk follows results filed as active; / = not tested or not shown.

SMILES | STEP inh | SUMO1 PPI mod | FAS TE block | Scp1 inh | LMPTP inh
Cc1c[nH]c(=O)c([N+](=O)[O-])c1 | -2 | -18 | -9 | 11 | -1
Cc1cccc(C(=O)O/N=C(/c2ccccc2)c2ccncc2)c1 | 4 | 40* | 9 | 4 | 1
CC1(C)C(=O)Nc2ccccc2N1C(=O)COC(=O)COc1ccc(C#N)cc1 | 0 | 1 | -3 | 10 | 0
N#C/C(=C/c1ccc(-c2cc([N+](=O)[O-])ccc2Cl)o1)C(N)=O | 8 | 39* | 0 | 45 | 34
Cc1nc(C(F)(F)F)c(C(=O)O)cc1-c1nc(-c2ccccc2)cs1 | -2 | -6 | -4 | -11 | -2
O=C1Nc2ccccc2-n2nnnc2C1N1CCN(C(=O)C2CCCO2)CC1 (configuration not stated) | / | 1 | / | / | -2
CC1=CC(C)(C)N(C(=O)CSc2ncn[nH]2)c2ccc(C)cc21 | 0 | 43* | -27 | -7 | -1
NC(=S)NNc1cccc2cccnc12 | 3 | 11 | -5 | 4 | 50*
O=c1cc(CN2CCN(Cc3ccccc3)CC2)c2ccc(O)c(O)c2o1 | 4 | -9 | -5 | 29 | 55*
CCCCC(=O)NC1(C(F)(F)F)C(=O)N(CC(C)C)C2=C1C(=O)CC(C)(C)C2 (configuration not stated) | -1 | -1 | -3 | -5 | -1
Clc1ccccc1Nc1nnc(-c2ccncc2)s1 | 0 | -11 | -7 | -8 | -1
O=c1c2c(-c3ccccc3)csc2nc2c3ccccc3c(NCCN3CCOCC3)nn12 | 9 | 64* | 9 | 5 | 9
O=c1ccc2cccc([N+](=O)[O-])c2[nH]1 | -3 | -39 | -2 | / | 0
O=C(O)C1Nc2c(O)cc(Cl)c([N+](=O)[O-])c2C2C=CCC12 (configuration not stated) | 97* | 104* | 8 | 62* | 91*
Cc1ccc(C2=NNC(=O)C(c3c[nH]c4ccccc34)C2)cc1 (configuration not stated) | 2 | 55* | 4 | -11 | 1
O=C(O)c1cccc2c1C(=O)c1ccccc1C2=O | -5 | -26 | -2 | 3 | -1
CC1=C(C(=O)N2CCCCCC2)CC(CC(=O)NC2CC2)C(=O)N1Cc1ccccc1 (configuration not stated) | 4 | 2 | -5 | / | -1
Cc1ccc(NC(=O)CN2C(=O)S/C(=C/c3ccc(-c4cccc(C(=O)O)c4)o3)C2=O)cc1 | 40* | 17 | 2 | 65* | 64*
Cc1ccccc1-c1cc2nc(NCc3ccccc3F)n(C)c(=O)c2s1 | 1 | -1 | 22 | / | 3
O=C(/C=C/c1ccc(Br)o1)OCc1nc2ccsc2c(=O)[nH]1 | 89* | 120* | 1 | 86* | 76*
CCOC(=O)c1sc(N/N=C/c2cc(Br)c(O)c(OC)c2)nc1C | 84* | 39 | 5 | 2 | 0
C[C@@H]1O[C@H](CCc2cccc(Cl)c2)CC2=C1C(=O)OC(C)(C)O2 | / | 7 | 17 | / | -1
CCOC(=O)Cc1csc(N/N=C/c2cccc([N+](=O)[O-])c2)n1 | 1 | -10 | -1 | 1 | 0
CCn1c(SCC(=O)NC(=O)NCc2ccco2)nc2sc(C)c(C)c2c1=O | 4 | 50* | 1 | 44 | 30
O=C(O)CCC(=O)Nc1cc(C(F)(F)F)cc(C(F)(F)F)c1 | 1 | 44* | -4 | -5 | 1
SMILES | STEP inh | SUMO1 PPI mod | FAS TE block | Scp1 inh | LMPTP inh
Cn1c2ccccc2c2ccc3c(c21)C(=O)C=CC3=O | 1 | 8 | 18 | 17 | 14
COc1ccc(-n2nc3c(N4CCC(C(=O)NCc5ccco5)CC4)nnc(C)c3c2C)cc1 | 1 | 15 | -2 | 5 | 53*
CC[C@@]1(O)C(=O)OCc2c1cc1n(c2=O)Cc2cc3c(N)cccc3nc2-1 | 5 | -17 | -14 | 57* | 2
CCN(CC(=O)NC1CC1)S(=O)(=O)c1ccc(C)cc1 | -2 | -1 | -4 | 0 | -5
COc1cccc(NC(=O)CN(c2ccc([N+](=O)[O-])cc2)S(=O)(=O)c2ccccc2)c1 | -3 | -9 | 34 | -11 | 0
CC[n+]1c(/C=C2\Sc3ccccc3N2C)ccc2cccc(C)c21 | 14 | -117 | -23 | 4 | 81*
CCCCNC(=O)C[C@@H]1C[C@@]2(C(=O)OCC)CCC=C2N(CCC2=CCCCC2)C1=O | / | 3 | -4 | / | -1
Cc1cccc(C)c1N1CCN(C(c2cc3ccccc3o2)c2nnnn2C(C)(C)C)CC1 (configuration not stated) | / | -1 | 26 | / | 4
CC[C@@]1(O)C(=O)OCc2c1cc1n(c2=O)Cc2cc3c(CN(C)C)c(O)ccc3nc2-1 | -6 | -29 | -82 | -4 | 0
CCC(C)n1c(NC(=O)c2ccccc2)c(C#N)c2nc3ccccc3nc21 (configuration not stated) | 3 | 43* | 18 | -2 | 16
Cc1cc(C)n(Cc2ccc(C(=O)O)cc2)n1 | 0 | -1 | -10 | -2 | -1
CC1=C(C#N)c2nc(N)c(C#N)c(C)c2/C1=C\c1ccc(OCC(=O)O)c(Cl)c1 | 1 | 37* | 14 | 3 | 32
COc1ccccc1N1CC(C(=O)Nc2ccc(N3CCOCC3)cc2)CC1=O (configuration not stated) | -4 | 0 | -1 | -6 | -1
N=c1n(Cc2ccc(Cl)cc2)c2ccccc2n1CC(O)COc1ccccc1 (configuration not stated) | 1 | 2 | -11 | 3 | 2
Cc1ccc([C@@H]2C[C@H]3[C@@H](CN2S(=O)(=O)c2ccc(C)cc2)C(=O)C[C@@H](c2ccccc2)N3S(=O)(=O)c2ccc(C)cc2)cc1 | 6 | 10 | 31 | / | 0
COc1cc(-c2nc(-c3ccc(Br)o3)no2)cc(OC)c1OC | 3 | 53* | 4 | -7 | 1
O=C(CNC(=O)/C=C/c1ccco1)N=Nc1c(O)[nH]c2ccccc12 | 98* | 105* | 0 | 93* | 72*
c1coc(-c2nc(-c3ccco3)c(-c3ccco3)nc2-c2ccco2)c1 | 94* | 83* | 20 | 93* | 82*
CCN1/C(=C/C=C/c2sc3ccccc3[n+]2CC)Sc2ccccc21 | 3 | -31 | -17 | 4 | 62*
O=C(Nc1ccc(F)cc1)C(c1ccnc2ccccc12)N1CCN(c2cccc(C(F)(F)F)n2)CC1 (configuration not stated) | / | 3 | / | / | 8
C[C@H]1COC2=C1C(=O)C(=O)c1c2ccc2c1CCCC2(C)C | 6 | 32 | 36 | 7 | 34
CN(CCc1ccccc1)C(=O)c1cccc(NC(=O)Cc2cccc(NC(=O)C3CCCN(S(=O)(=O)c4cccc([N+](=O)[O-])c4)C3)c2)c1 (configuration not stated) | 3 | -7 | 48 | -11 | 0

Screens deposited in PubChem by Sanford-Burnham Center for Chemical Genomics.
